Results on 28 molecules are retold here after ChEMBL document CHEMBL4619817, “Stereochemical Differences in Fluorocyclopropyl Amides Enable Tuning of Btk Inhibition and Off-Target Activity” (ACS Med Chem Lett, 2020).

Data set [1] in a line: Metabolic stability in human liver microsomes assessed as intrinsic clearance at 1 uM measured upto 60 mins by LC-MS/MS analysis. Conditions: read-out: CLH. In kind it is ADME, Microsome. (In general: Microsomes from liver hold many membrane-bound enzymes, among them those of drug oxidation.)
A short description of data set [2]: Lipophilicity, logD of compound at 7.4 by the LC/MS based microscale shake flask method. Conditions: octanol/water, pH 7.4. In kind it is physicochemical. Put shortly:
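LogD measured by high-throughput microscale shake flask with LC tandem MS quantitation.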

Data set [3] can be described thus: Metabolic stability in rat liver microsomes assessed as intrinsic clearance at 1 uM measured upto 60 mins by LC-MS/MS analysis. The conditions noted are these: read-out: CLH. In kind it is ADME, Microsome.
The nature of data set [4]: Apparent permeability from apical to basolateral side in MDCK cells at 10 uM incubated for 3 hrs by LC-MS/MS analysis. The format is ADME, cell-based, Canis lupus familiaris. Conditions: dog.
Data set [5] can be described thus: Oral bioavailability in Sprague-Dawley rat at 1 mg/kg measured upto 8 hrs by LC-MS/MS analysis. The conditions noted are these: in vivo. In kind it is ADME, organism-based.
Data set [6] in a line: Metabolic stability in human Hepatocyte assessed as compound hydrolysis at 5 uM incubated for 3 hrs by LC-MS/MS analysis. The format is ADME, cell-based. The conditions noted are these: hepatocytes, read-out: Drug degradation. Put shortly: (§1)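 Compound incubated at 5 μM in cryopreserved hepatocytes (∼1.0 × 10^6 cells/mL) for 3 h; percent amide hydrolysis determined.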
Data set [7] can be described thus: Metabolic stability in rat Hepatocyte assessed as compound hydrolysis at 5 uM incubated for 3 hrs by LC-MS/MS analysis. The format is ADME, cell-based. The conditions noted are these: hepatocytes, read-out: Drug degradation. In a few lines: as §1
The nature of data set [8]: Metabolic stability in rat Hepatocyte assessed as intrinsic clearance at 1 uM measured upto 60 mins by LC-MS/MS analysis. Conditions: hepatocytes, read-out: CLH. The format is ADME, cell-based.
A short description of data set [9]: Clearance in Sprague-Dawley rat at 0.2 mg/kg, iv measured upto 8 hrs by LC-MS/MS analysis. The format is ADME, organism-based. The conditions noted are these: in vivo.
Data set [10] can be described thus: Unbound clearance in Sprague-Dawley rat at 1 mg/kg, po measured upto 8 hrs by LC-MS/MS analysis. The conditions noted are these: in vivo. The format is ADME, organism-based.
Data set [11] can be described thus: Clearance in Beagle dog at 1 mg/kg, iv measured upto 24 hrs by LC-MS/MS analysis. The format is ADME, organism-based, Canis lupus familiaris. Conditions: in vivo.
Data set [12] can be described thus: Metabolic stability in human Hepatocyte assessed as intrinsic clearance at 1 uM measured upto 60 mins by LC-MS/MS analysis. The format is ADME, cell-based. Conditions: hepatocytes, read-out: CLH.
Data set [13] in a line: Metabolic stability in dog Hepatocyte assessed as intrinsic clearance at 1 uM measured upto 60 mins by LC-MS/MS analysis. The format is ADME, cell-based, Canis lupus familiaris. Conditions: hepatocytes, read-out: CLH.
Data set [14] in a line: Metabolic stability in dog liver microsomes assessed as intrinsic clearance at 1 uM measured upto 60 mins by LC-MS/MS analysis. The conditions noted are these: read-out: CLH. The format is ADME, Canis lupus familiaris, Microsome.
A short description of data set [15]: Metabolic stability in dog Hepatocyte assessed as compound hydrolysis at 5 uM incubated for 3 hrs by LC-MS/MS analysis. Conditions: hepatocytes, read-out: Drug degradation. In kind it is ADME, cell-based, Canis lupus familiaris. Put shortly:
as §1

The nature of data set [16]: Oral bioavailability in Beagle dog at 2 mg/kg measured upto 24 hrs by LC-MS/MS analysis. The format is ADME, organism-based, Canis lupus familiaris. The conditions noted are these: in vivo.
Data set [17] in a line: Oral bioavailability in Beagle dog at 5 mg/kg measured upto 24 hrs by LC-MS/MS analysis. In kind it is ADME, organism-based, Canis lupus familiaris. The conditions noted are these: in vivo.

For orientation: logD means lipophilicity at a set pH, counting ionised and neutral species. A lower logD goes with a more hydrophilic compound. Take `Cn1cc(-c2ccnc(-n3ncc4cc(C(C)(C)C)cc(F)c4c3=O)c2CO)nc(NC(=O)[C@@H]2C[C@@H]2F)c1=O`: the CLint scaled at 1 µM in data set [1] was less than 3.9 mL/min/kg; in [3], 13 mL/min/kg. In data set [2], this molecule had a logD of 1.3.

One may read the Papp A→B as how fast a substance crosses the layer from the apical side. Regarding `Cn1cc(-c2ccnc(-n3ncc4cc(C(C)(C)C)cc(F)c4c3=O)c2CO)cc(NC(=O)[C@@H]2C[C@H]2F)c1=O`, the CLint scaled at 1 µM in data set [1] came out at 4.6 mL/min/kg; in data set [3] it was 15 mL/min/kg. Besides, the Papp A→B at 3 h, 10 µM in data set [4] turned out to be 14 ×10⁻⁶ cm/s. This molecule came in with a logD in data set [2] of 2.5.

For `CC(C)C(=O)Nc1cc(-c2ccnc(N3CCn4c(cc5c4CC(C)(C)C5)C3=O)c2CO)cn(C)c1=O`, the logD in [2] turned out to be 3.2.

For the molecule `Cn1cc(-c2ccnc(-n3ncc4cc(C(C)(C)C)cc(F)c4c3=O)c2CO)cc(NC(=O)C2CC2)c1=O`, the CLint scaled at 1 µM turned out to be 3.2 mL/min/kg in data set [1] and 13 mL/min/kg in [3]. The Papp A→B at 3 h, 10 µM in [4] stood at 13.5 ×10⁻⁶ cm/s. Also, the logD in [2] came to 2.5.

With `Cn1cc(-c2ccnc(-n3ncc4c5c(sc4c3=O)CCCC5)c2CO)cc(NC(=O)C2CC2)c1=O`, the CLint scaled at 1 µM in data set [1] worked out at 7.4 mL/min/kg; in data set [3] it was 8.4 mL/min/kg. The molecule further yielded a logD in data set [2] of 2.1.

For `Cn1cc(-c2ccnc(N3CCn4c(cc5c4CC(C)(C)C5)C3=O)c2CO)cc(NC(=O)C2CCC2)c1=O`, the logD in data set [2] came out at 3.3.

As for `Cn1cc(-c2ccnc(N3CCn4c(cc5c4CC(C)(C)C5)C3=O)c2CO)cc(NC(=O)C2(F)CC2)c1=O`, in [2], the logD amounted to 2.5.

As for `Cn1cc(-c2ccnc(N3CCn4c(cc5c4CC(C)(C)C5)C3=O)c2CO)cc(NC(=O)[C@H]2C[C@H]2F)c1=O`, the logD in data set [2] was 2.3.

Molecule `Cn1cc(-c2ccnc(N3CCn4c(cc5c4CC(C)(C)C5)C3=O)c2CO)cc(NC(=O)c2cccnc2)c1=O` showed a logD in data set [2] of 2.

As usually defined, the clearance is the volume of plasma or blood freed of the substance per unit of time. A high value points to a high capacity for elimination. With `Cn1cc(-c2ccnc(-n3ncc4cc(C(C)(C)C)cc(F)c4c3=O)c2CO)cc(NC(=O)[C@@H]2C[C@@H]2F)c1=O`, the bioavailability in data set [5] stood at 40%; in [16] it was 123%. Further, the CLint scaled at 1 µM in data set [1] is 8 mL/min/kg; in [8], 11 mL/min/kg; in data set [12], 6.2 mL/min/kg; in data set [13] it was less than 21 mL/min/kg; in data set [14] it was 20 mL/min/kg; in [3], 11 mL/min/kg. Also, the metabolised at 3 h, 5 µM in [6], in [7] and in data set [15] was no more than 1% throughout. Further, in data set [4], the Papp A→B at 3 h, 10 µM is 12.1 to 12.5 ×10⁻⁶ cm/s. Further, the clearance in data set [9] was found to be 15 mL/min/kg; in data set [11] it was 2 mL/min/kg. The same molecule had a CL free in data set [10] of 326 mL/min/kg. Also, in [2], the logD was 1.6.

On to `C[C@H]1CN(C2COC2)CCN1c1ccc(Nc2cc(-c3ccnc(N4CCn5c(cc6c5CC(C)(C)C6)C4=O)c3CO)cn(C)c2=O)nc1` [FENEBRUTINIB], for which the bioavailability in data set [5] worked out at 96%; in data set [17], 130%. In addition, the CLint scaled at 1 µM was 9.5 mL/min/kg in data set [1]; 10 mL/min/kg in data set [8]; 9.3 mL/min/kg in data set [12]; less than 21 mL/min/kg in [13]; 29 mL/min/kg in data set [14]; 14 mL/min/kg in data set [3]. The Papp A→B at 3 h, 10 µM in data set [4] was found to be 15.1 ×10⁻⁶ cm/s. Further, the clearance in data set [9] came out at 22 mL/min/kg; in [11], 12 mL/min/kg. The CL free in data set [10] was determined as 314 mL/min/kg. The logD in [2] was 1.6.

Molecule `Cn1cc(-c2ccnc(N3CCn4c(cc5c4CC(C)(C)C5)C3=O)c2CO)cc(NC(=O)CN2CCOCC2)c1=O` gave a logD in data set [2] of 2.3.

As for `Cn1cc(-c2ccnc(N3CCn4c(cc5c4CC(C)(C)C5)C3=O)c2CO)cc(NC(=O)C2CC2)c1=O`, the CLint scaled at 1 µM in [1] is 5.3 mL/min/kg; in data set [3] it was 7.2 mL/min/kg. Further, the logD in data set [2] was determined as 3.

With `COCC(=O)Nc1cc(-c2ccnc(N3CCn4c(cc5c4CC(C)(C)C5)C3=O)c2CO)cn(C)c1=O`, the pH-dependent lipophilicity (logD) in data set [2] stood at 1.5.

In data set [2], `Cn1cc(-c2ccnc(N3CCn4c(cc5c4CC(C)(C)C5)C3=O)c2CO)cc(NC(=O)[C@@H]2C[C@@H]2F)c1=O` showed a pH-dependent lipophilicity (logD) of 2.5.

As to `CCCC(=O)Nc1cc(-c2ccnc(N3CCn4c(cc5c4CC(C)(C)C5)C3=O)c2CO)cn(C)c1=O`, the logD in [2] was found to be 2.6.

Take `Cn1cc(-c2ccnc(N3CCn4c(cc5c4CC(C)(C)C5)C3=O)c2CO)cc(NC(=O)C2(O)CC2)c1=O`: the logD in data set [2] was 1.8.

On to `Cn1cc(-c2ccnc(N3CCn4c(cc5c4CC(C)(C)C5)C3=O)c2CO)cc(NC(=O)CC2CC2)c1=O`, for which the logD in data set [2] is 3.4.

On to `Cn1cc(-c2ccnc(N3CCn4c(cc5c4CC(C)(C)C5)C3=O)c2CO)cc(NC(=O)C2COC2)c1=O`, for which, in data set [2], the logD is 2.2.

The molecule `CC(=O)Nc1cc(-c2ccnc(N3CCn4c(cc5c4CC(C)(C)C5)C3=O)c2CO)cn(C)c1=O` returned a logD in [2] of 2.1.

In turn, `Cn1cc(-c2ccnc(N3CCn4c(cc5c4CC(C)(C)C5)C3=O)c2CO)cc(NC(=O)[C@@H]2CCCO2)c1=O` gave a logD in [2] of 2.1.

With `Cn1cc(-c2ccnc(N3CCc4c(cc5n4CCCC5)C3=O)c2CO)cc(NC(=O)C2CC2)c1=O`, the CLint scaled at 1 µM stood at 9.8 mL/min/kg in [1] and 20 mL/min/kg in [3]. The logD in [2] was 1.2.

Take `Cn1cc(-c2ccnc(-n3ncc4cc(C(C)(C)C)cc(F)c4c3=O)c2CO)cc(NC(=O)[C@H]2C[C@H]2F)c1=O`: the CLint scaled at 1 µM in data set [1] was found to be 5.5 mL/min/kg; in data set [3], 11 mL/min/kg. Besides, in [4], the Papp A→B at 3 h, 10 µM was 6.4 ×10⁻⁶ cm/s. The logD in [2] was found to be 2.

Turning to `Cn1cc(-c2cc(F)cc(-n3ncc4cc(C(C)(C)C)cc(F)c4c3=O)c2CO)cc(NC(=O)[C@@H]2C[C@@H]2F)c1=O`, the logD in data set [2] was 2.8.

Take `Cn1nc(-c2ccnc(-n3ncc4cc(C(C)(C)C)cc(F)c4c3=O)c2CO)cc(NC(=O)[C@@H]2C[C@@H]2F)c1=O`: the CLint scaled at 1 µM in [1] came out at 7.4 mL/min/kg; in data set [3], 16 mL/min/kg. This molecule displayed a logD in data set [2] of 1.7.

As to `Cn1cc(-c2ccnc(-n3ncc4cc(C(C)(C)C)cc(F)c4c3=O)c2CO)cc(NC(=O)[C@H]2C[C@@H]2F)c1=O`, the results for the CLint scaled at 1 µM in data set [1] and in data set [3] were 8.5 mL/min/kg and 14 mL/min/kg, respectively. Also, the Papp A→B at 3 h, 10 µM in data set [4] is 10.8 ×10⁻⁶ cm/s. In data set [2], this molecule gave a logD of 3.

As for `CCC(=O)Nc1cc(-c2ccnc(N3CCn4c(cc5c4CC(C)(C)C5)C3=O)c2CO)cn(C)c1=O`, the logD in data set [2] came to 2.5.

`Cn1cc(-c2cc(F)cc(-n3ncc4cc(C(C)(C)C)cc(F)c4c3=O)c2CO)cc(NC(=O)[C@H]2C[C@H]2F)c1=O`: in data set [2], the logD came to 2.
